For series [1], the target named is Delta-type opioid receptor (Homo sapiens, UniProt P41143). Nature of the series: Displacement of [3H]naltrindole from human delta opioid receptor expressed in CHO cells after 3 hrs by liquid scintillation counting. It is filed as cell-based. The gist of the method: (§1)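 Membranes from CHO cells stably expressing one human opioid receptor, incubated at 25 °C in 50 mM Tris-HCl pH 7.5 with radioligand: [3H]DAMGO 0.25 nM (60 min), [3H]U69,593 1 nM (60 min), [3H]naltrindole 0.2 nM (3 h). […] Filtered on glass fibre (PEI-soaked for kappa), washed, scintillation counted; IC50 by log-probit fit, Ki via Cheng–Prusoff.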
For orientation: In a radioligand displacement assay an active substance lowers the binding of a labelled ligand.

The species entered for series [2] is Homo sapiens. Nature of the series: Selectivity ratio of Ki for human delta opioid receptor to Ki for human kappa opioid receptor.
For series [3], the target named is T1, Mu-type opioid receptor (Homo sapiens, UniProt P35372). Nature of the series: Displacement of [3H]DAMGO from human mu opioid receptor expressed in CHO cells after 60 mins by liquid scintillation counting. Format: cell-based.
Series [4] has as its target T2, Kappa-type opioid receptor (Homo sapiens, UniProt P41145). Nature of the series: Displacement of [3H]U69593 from human kappa opioid receptor expressed in CHO cells after 60 mins by liquid scintillation counting. It is filed as cell-based. In a few lines:
as §1

The target of series [5] is T2, Kappa-type opioid receptor. Kind of series: Agonist activity at human kappa opioid receptor expressed in CHO cells assessed as stimulation of [35S]GTPgammaS binding. It is filed as functional, cell-based. The gist of the method: (§2)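 Agonist mode: 12 concentrations of each compound incubated with CHO cells expressing the receptor named in the line; agonist-stimulated [35S]GTPγS binding measured.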
On the technique in general: Binding of GTPγS marks nucleotide exchange on a G protein.

For series [6], the target named is T2, Kappa-type opioid receptor. Kind of series: Agonist activity at human kappa opioid receptor expressed in CHO cells assessed as maximal stimulation of [35S]GTPgammaS binding relatiev to U50488. Format: functional, cell-based. The gist of the method: as §2
The target in series [7] is T1, Mu-type opioid receptor. Kind of series: Agonist activity at human mu opioid receptor expressed in CHO cells assessed as stimulation of [35S]GTPgammaS binding. It is filed as functional, cell-based.
Series [8] is described as follows: Chemical stability assessed as hydrolysis half life in presence of porcine liver esterase. It is filed as ADME. The settings on record: pig, isolated protein.
Series [9] deals with T1, Mu-type opioid receptor. Nature of the series: Antagonist activity at human mu opioid receptor expressed in CHO cells assessed as inhibition of DAMGO-stimulated [35S]GTPgammaS binding. Format: functional, cell-based.
A short description of series [10]: Chemical stability at pH 7.4 buffer assessed as hydrolysis half life. Format: physicochemical.
The target in series [11] is T2, Kappa-type opioid receptor. Kind of series: Antagonist activity at human kappa opioid receptor expressed in CHO cells assessed as inhibition of U50488-stimulated [35S]GTPgammaS binding. It is filed as functional, cell-based.
In series [12] the target is T1, Mu-type opioid receptor. Nature of the series: Agonist activity at human mu opioid receptor expressed in CHO cells assessed as maximal stimulation of [35S]GTPgammaS binding relatiev to DAMGO. It is filed as functional, cell-based. The gist of the method:
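12 concentrations of each compound incubated with CHO cells expressing the mu receptor; [35S]GTPγS binding stimulation measured, maximal stimulation taken as Emax.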

Series [13] has as its target T1, Mu-type opioid receptor. Kind of series: Antagonist activity at human mu opioid receptor expressed in CHO cells assessed as inhibition of DAMGO-stimulated [35S]GTPgammaS binding at 10 uM. It is filed as functional, cell-based.

Activity calls are given as the source filed them. The rule behind the calls is not given here.

Chain of Delta-type opioid receptor (P41143 whole entry): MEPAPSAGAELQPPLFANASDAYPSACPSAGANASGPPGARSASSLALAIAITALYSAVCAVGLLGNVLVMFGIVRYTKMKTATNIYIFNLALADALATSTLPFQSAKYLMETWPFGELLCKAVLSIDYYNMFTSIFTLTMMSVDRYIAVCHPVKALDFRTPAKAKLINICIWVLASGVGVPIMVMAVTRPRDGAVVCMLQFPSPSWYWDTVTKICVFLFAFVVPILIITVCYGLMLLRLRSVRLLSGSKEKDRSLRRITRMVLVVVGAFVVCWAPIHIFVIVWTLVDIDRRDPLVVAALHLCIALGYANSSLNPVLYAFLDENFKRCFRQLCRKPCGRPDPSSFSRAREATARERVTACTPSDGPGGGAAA
T1 sequence (P35372 whole entry): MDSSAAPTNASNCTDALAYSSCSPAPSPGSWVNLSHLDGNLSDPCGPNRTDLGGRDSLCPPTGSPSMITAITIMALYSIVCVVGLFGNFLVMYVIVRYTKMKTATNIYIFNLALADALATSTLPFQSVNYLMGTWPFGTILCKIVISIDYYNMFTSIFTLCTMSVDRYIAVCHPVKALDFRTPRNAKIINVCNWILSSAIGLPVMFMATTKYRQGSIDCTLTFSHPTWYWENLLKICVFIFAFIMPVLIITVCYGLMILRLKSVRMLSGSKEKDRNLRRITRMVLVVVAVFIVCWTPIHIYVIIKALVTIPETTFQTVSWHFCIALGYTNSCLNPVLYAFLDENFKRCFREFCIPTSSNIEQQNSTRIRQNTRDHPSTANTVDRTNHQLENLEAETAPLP
T2 sequence (P41145 whole entry): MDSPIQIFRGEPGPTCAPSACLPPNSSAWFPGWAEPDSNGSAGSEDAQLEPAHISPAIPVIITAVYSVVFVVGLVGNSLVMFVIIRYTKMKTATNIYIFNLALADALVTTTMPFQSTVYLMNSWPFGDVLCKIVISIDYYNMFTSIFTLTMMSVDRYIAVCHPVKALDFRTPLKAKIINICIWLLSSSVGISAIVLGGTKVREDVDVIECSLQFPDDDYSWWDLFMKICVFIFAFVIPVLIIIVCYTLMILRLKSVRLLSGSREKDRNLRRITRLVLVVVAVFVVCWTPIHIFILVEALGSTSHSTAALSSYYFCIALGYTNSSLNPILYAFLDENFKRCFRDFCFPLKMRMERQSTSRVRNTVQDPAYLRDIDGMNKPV

With `CC(C)(CCCCCCC(C)(C)C(=O)Oc1ccc2c(c1)[C@@]13CCCC[C@H]1[C@@H](C2)N(CC1CCC1)CC3)C(=O)O`, the inhibition constant (Ki) (usually the dissociation constant of the complex between target and ligand, obtained from inhibition or displacement) was 390 nM in [1], 47 nM in [3] and 18 nM in series [4]. Moreover, the Ratio Ki in series [2] was found to be 22.

In the case of `CC(C)(CCCCCCC(C)(C)C(=O)Oc1ccc2c(c1)[C@@]13CCCC[C@H]1[C@@H](C2)N(CC1CCC1)CC3)C(=O)Oc1ccc2c(c1)[C@@]13CCCC[C@H]1[C@@H](C2)N(CC1CCC1)CC3`, the 50% effective concentration (EC50) (commonly the midpoint of the concentration-response curve) worked out at 6.4 nM in series [5] and 11 nM in series [7]. Moreover, the Emax (usually the size of the effect at its maximum, as opposed to the concentration needed) was determined as 60% in series [6] and 40% in series [12]. Moreover, the t1/2 in series [8] was 1.67 h; in [10], 1.68 h. Further, the Ki was 15 nM in series [1], 0.47 nM in series [3] and 0.47 nM in series [4]. The Ratio Ki in series [2] is 32. Also, the Imax in series [9] amounted to 50%. The figures for the IC50 in series [9] (read-out: IC50) and in series [11] were 81 nM and “Not Active”, respectively. For the same compound, in [11], the Imax entry was “inactive”.

Regarding `O=C(O)CCCCCCCCC(=O)Oc1ccc2c(c1)[C@@]13CCCC[C@H]1[C@@H](C2)N(CC1CCC1)CC3`, the values for the concentration for a half-maximal effect (EC50) in series [5] and in series [7] were 2.8 nM and 3 nM, respectively. Further, the Emax in series [6] was found to be 75%; in series [12], 110%. The inhibition constant (Ki) in series [1] turned out to be 18 nM; in series [3] it was 0.71 nM; in series [4] it was 0.29 nM. The Imax entry in [9] and in series [11] was “inactive” each time. Further, the concentration for half-maximal inhibition (IC50) result in series [9] (cho) and in series [11] was “Not Active” each time.

As to `COC(=O)C(C)CCCCCCC(C)C(=O)Oc1ccc2c(c1)[C@@]13CCCC[C@H]1[C@@H](C2)N(CC1CCC1)CC3` (stereo partly drawn), the Ki in series [1] was 42 nM; in [3], 1.7 nM; in series [4] it was 0.94 nM. The Ratio Ki in series [2] amounted to 45.

In the case of `CC(C)(CCCCCCC(C)(C)C(=O)Oc1ccc2c(c1)[C@@]13CCCC[C@H]1[C@@H](C2)N(CC1CCC1)CC3)C(=O)OCc1ccccc1`, the Ki turned out to be 210 nM in [1], 8.6 nM in series [3] and 4.7 nM in [4]. Also, in series [2], the Ratio Ki came to 45.

Regarding `O=C(CCCCCCCCC(=O)Oc1ccc2c(c1)[C@@]13CCCC[C@H]1[C@@H](C2)N(CC1CCC1)CC3)Oc1ccc2c(c1)[C@@]13CCCC[C@H]1[C@@H](C2)N(CC1CCC1)CC3`, the Emax in series [6] turned out to be 65%. Moreover, the results for the t1/2 in series [8] and in [10] were 1.83 h and 0.767 h, respectively. Also, the Ratio Ki in series [2] came to 90. Besides, the Imax in [9] is 44%. In series [11], the concentration for half-maximal inhibition (IC50) (usually the concentration that gives 50% inhibition) is given as “Not Active”. Besides, the Imax entry in series [11] is “inactive”.

With `CC(CCCCCCC(C)C(=O)Oc1ccc2c(c1)[C@@]13CCCC[C@H]1[C@@H](C2)N(CC1CCC1)CC3)C(=O)Oc1ccc2c(c1)[C@@]13CCCC[C@H]1[C@@H](C2)N(CC1CCC1)CC3` (stereo partly drawn), the 50% effective concentration (EC50) was found to be 7.3 nM in [5] and 7.1 nM in series [7]. The maximal effect (Emax) in [6] was 54%; in series [12], 26%. Also, the t1/2 in [8] amounted to 2.18 h; in [10], 1.38 h. In addition, the Ki in [1] amounted to 37 nM; in [3] it was 0.95 nM; in series [4] it was 0.62 nM. The Ratio Ki in [2] was 60. Moreover, in [9], the Imax was found to be 50%. Further, the IC50 in series [9] (read-out: IC50) is 140 nM; in series [11], “Not Active”. The Imax entry in series [11] is “inactive”.

On to `C=CCN1CC[C@]23c4c5ccc(OC(=O)CCCCCCCCC(=O)Oc6ccc7c(c6)[C@@]68CCCC[C@H]6C(C7)N(CC6CCC6)CC8)c4O[C@H]2CCC[C@H]3[C@H]1C5`, for which the concentration giving a half-maximal response (EC50) in [5] was found to be 1.6 nM; in [7] it was 2 nM. Moreover, the figures for the maximal effect (Emax) in series [6] and in [12] were 86% and 34%, respectively. In addition, the inhibition constant Ki in series [1] was determined as 39 nM; in [3], 0.43 nM; in series [4], 0.13 nM. Besides, the Ratio Ki in series [2] was 300. Also, the Imax in series [9] is 73%. The IC50 in series [9] (read-out: IC50) is 25 nM; in series [11], “Not Active”. Besides, the Imax result in series [11] is “inactive”.

`CC(CCCCCCC(C)C(=O)Oc1ccc2c(c1)[C@@]13CCCC[C@H]1[C@@H](C2)N(CC1CCC1)CC3)C(=O)O` (stereo partly drawn): the results for the concentration for a half-maximal effect (EC50) in [5] and in [7] were 4.9 nM and 13 nM, respectively. The maximal response (Emax) in [6] was 58%; in series [12], 25%. Also, the values for the inhibitory constant (Ki) in series [1], in series [3] and in series [4] were 20 nM, 0.46 nM and 0.42 nM, respectively. The Imax in series [13] is 48%. For the same compound, the Ratio Ki in series [2] worked out at 48. The IC50 result in [9] (cho) and in series [11] was “Not Active” in each case. For the same compound, the Imax entry in series [11] was “inactive”.

In the case of `CC(CCCCC(C)C(=O)Oc1ccc2c(c1)[C@@]13CCCC[C@H]1[C@@H](C2)N(CC1CCC1)CC3)C(=O)Oc1ccc2c(c1)[C@@]13CCCC[C@H]1[C@@H](C2)N(CC1CCC1)CC3` (stereo partly drawn), the results for the t1/2 in [8] and in series [10] were 1.9 h and 3.68 h, respectively. Besides, the Ki came to 50 nM in [1], 2.9 nM in [3] and 2.2 nM in series [4]. In addition, the Ratio Ki in series [2] was found to be 23.

(Values after ChEMBL document CHEMBL1154777 (J Med Chem, 2009).)
